Here are results for one compound from ChEMBL document CHEMBL3580599, “Synthesis and Biological Evaluation of Novel Homoisoflavonoids for Retinal Neovascularization” (J Med Chem, 2015).

SMILES strings stand for the structures. Active and inactive are the calls of the source. The calls are words filed in the database; no cut-off is given here.

The nature of data set [1]: Induction of apoptosis in human HREC cells up to 2 uM after 4 hrs by TUNEL assay. In kind it is functional. Put shortly:
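HRECs, 25,000 per coated coverslip, grown overnight in EGM-2, then 4 h in fresh medium with compound. Fixed in 4% paraformaldehyde 20 min at room temperature, permeabilized with 0.25% Triton X-100 20 min, then TUNEL-labelled with DAPI counterstain. Percent apoptotic cells counted on three low-power fields per coverslip. n = 3, SEM.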

Data set [2] can be described thus: Toxicity in human HREC cells up to 2 uM by trypan blue exclusion assay. In kind it is cell-based. Put shortly:
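HRECs in complete EGM-2 grown to 70% confluency, then treated 48 h with compound. After trypsinization, live and dead cells, including floating cells, were counted by Trypan blue on a hemocytometer. Viability taken as live/total cells. n = 3, triplicate experiments, SEM.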

The species named for data set [3] is Mus musculus. The experiment in a line: Ocular toxicity in mouse model assessed as gross morphological changes in retinal vasculature at 1 uM. In kind it is organism-based. To be noted: in vivo. Put shortly:
(§1)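 Newborn C57BL/6 pups with nursing mother held in 75% O₂ from P7 to P12. At P12, under isoflurane, 0.5 μL of a 10 μM solution (DMSO stock diluted into PBS) was injected intravitreally into each eye, estimated to give 1 μM in vitreous. Controls got vehicle or 5 ng anti-VEGF antibody. Retinas were whole-mounted, stained with isolectin B4-Alexa 488 and imaged by confocal microscopy.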

A further data set has as its system Y79. Description: Growth inhibition of human Y79 cells assessed as reduction in cell number after 48 hrs by alamarBlue based fluorescence assay. The format is functional. To be noted: Y79, 48 h. Put shortly: (§2)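 Cells (2,500 per well in growth medium) were allowed 24 h, then exposed 48 h to compound over 0.5 nM–500 μM. alamarBlue was added and fluorescence read 4 h later (ex 560/em 590 nm). Dose-response curves were fitted relative to DMSO control; compounds not reducing cell number ≥50% at the top concentration were reported as GI50 >100 μM.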

Data set [4] in a line: Selectivity ratio of GI50 for human Y79 cells to GI50 for human HREC cells. The format is ADME, cell-based. To be noted: Y79 cells and HREC cells.
Data set [5] deals with HREC. Description: Antiangiogenic activity in human HREC cells assessed as inhibition of tube formation after 8 hrs by matrigel assay. The format is functional, cell-based. Summed up:
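HRECs, 7,500 per well in EGM-2, plated on Matrigel basement membrane with or without compound; after 8 h, imaged and tube length measured by image analysis.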

A short description of data set [6]: Selectivity ratio of GI50 for HUVEC cells to GI50 for human HREC cells. The format is ADME, cell-based. To be noted: HUVEC cells and HREC cells, read-out: RatioGI50.
A short description of data set [7]: Growth inhibition of human 92-1 cells assessed as reduction in cell number after 48 hrs by alamarBlue based fluorescence assay. In kind it is functional. Put shortly:
as §2
Background: Alamar Blue is a resazurin reagent that responds to reducing activity.

Data set [8] can be described thus: Induction of apoptosis in human HREC cells assessed as activated caspase 3 up to 2 uM after 4 hrs by immunofluorescence assay. In kind it is functional. Summed up: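 HRECs on coated coverslips, overnight in EGM-2, then treated 4 h at indicated concentrations. Fixed in 4% paraformaldehyde, permeabilized with 0.5% Triton X-100, immunostained for activated caspase 3 and imaged by confocal microscopy. Staurosporine 1 μM served as positive control.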

Data set [9] deals with HREC. Description: Inhibition of cell migration in human HREC cells after 8 hrs scratch-wound assay. In kind it is functional, cell-based. Put shortly: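 HRECs (10⁵ per coated well) grown to confluence in EGM-2, starved 12 h in serum-free EBM-2, then scratched with a pipette tip and rinsed. Incubated in EGM-2 with compound at 37 °C, 5% CO₂. After 8 h, cells migrated into the scratch were counted from images.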

Data set [10] has as its system HREC. The experiment in a line: Induction of cell cycle arrest in human HREC cells assessed as cells accumulation at G2/M phase after 48 hrs by propidium iodide before flow cytometry analysis. In kind it is functional, cell-based. Summed up: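 HRECs grown to 50% confluency in EGM-2, serum-starved overnight, then 48 h in fresh EGM-2 with compound. Fixed in 66% EtOH 2 h at 4 °C, stained with 20 μg/mL propidium iodide with 0.1% Triton X-100 and RNase for 30 min at 37 °C, then analysed by flow cytometry. Duplicate experiments.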
A general note: A flow cytometer gives signals particle by particle.

A short description of data set [11]: Growth inhibition of human HUVEC cells assessed as reduction in cell number after 48 hrs by alamarBlue based fluorescence assay. Put shortly:
as §2

For data set [12], the species on record is Mus musculus. Description: Inhibition of retinal neovascularization in oxygen-induced retinopathy mouse model at 1 uM in each eye relative to vehicle treated control. In kind it is functional, organism-based. Put shortly: as §1
Data set [13] is described as follows: Induction of apoptosis in human HREC cells assessed as nuclear morphology after 8 hrs by EdU incorporation assay. In kind it is cell-based. Summed up:
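HRECs (25,000) on attachment-factor-coated coverslips, 24 h growth, then 12 h in serum-free EBM-2. Incubated 8 h with 10 μM EdU plus compound at various concentrations, then processed by click chemistry with DAPI counterstain and imaged. Nuclear morphology and EdU-positive cells were scored by image analysis. n = 3, at least triplicate experiments, SEM.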

In data set [14] the test system is HREC. The experiment in a line: (§3) Growth inhibition of human HREC cells assessed as reduction in cell number after 48 hrs by alamarBlue based fluorescence assay. The format is functional. Summed up:
as §2

Data set [15] can be described thus: as §3. The format is functional. Summed up:
as §2

Data set [16] can be described thus: Selectivity ratio of GI50 for human 92-1 cells to GI50 for human HREC cells. To be noted: 92-1 cells and HREC cells. The format is ADME, cell-based.

As for `COc1ccc(CC2COc3cc(OC)c(OC)c(OC)c3C2=O)cc1OC(=O)[C@H](Cc1ccccc1)NC(=O)OC(C)(C)C` (some centres not stated), the Activity in data set [1] was less than 10%; in data set [2], “Non-toxic”; in the data set listed under Mus musculus [3], “Non-toxic”; in data set [8], less than 10%; with HREC [10], “Dose-dependent effect”; in data set [13] it was “Non-toxic”. The GI50 is 12000 nM in the data set with Y79, more than 100000 nM in data set [7] and 55 nM in [15]. Further, the selectivity ratio in data set [4] is 218; in data set [6], 14; in data set [16] it was more than 1000. For the same compound, the inhibition result with HREC [5], with HREC [9] and with HREC [14] was “Dose-dependent effect” in each case. In addition, in data set [11], the GI50 at 48 h was found to be 750 nM. In addition, the inhibition entry in the data set filed under Mus musculus [12] is “Active”.

In general, GI50 refers to the concentration at which growth is held to half of that of the control.
